High-throughput results: PubChem BioAssay, SRMLSC
Lung fibro prol: blocks proliferation of human lung fibroblasts | LL 47 human lung fibroblast viability, ATP luminescence; hits give low values | viability, % at 10 µM | actives 1.1% (n = 85,000);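 active means viability at or below 50% in the single dose screen; inactive means viability above 50%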;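 further: compound exposure lasted 72 h before the ATP readout; 100% = median luminescence of untreated cell-only wells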
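Test system: LL 47 human lung fibroblasts / Quantity: 1,150 cells in each well / Medium: IMEM growth medium with 15% fetal bovine serum / Incubation: 72 h compound exposure at 37 °C after overnight plating / Detection: CellTiter-Glo luminescence measuring cellular ATP / Read-out: % viability versus median cells-only luminescence / Benchmarks: cell-only wells, no compound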
HUVEC inhibit: human endothelial cell proliferation inhibition; HUVEC proliferation, CellTiter-Glo luminescence, 72 h; hits give low values; AID 648; viability, % at 10 µM (by protocol); actives 1.1% (n = 86,000);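 active means viability at or below 30%; inactive means viability above 30%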;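 further: 100% = median luminescence of DMSO-only cell control wells on each plate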
H69AR inhibit: blocks growth of human H69AR lung tumor cells; H69AR lung tumor viability, ATP luminescence, 72 h; hits give low values; viability, % at 10 µM; actives 6% (n = 85,000);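 active means viability at or below 40%; inactive means viability above 40%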;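 further: multidrug resistant small cell line overexpressing MRP-1 efflux transporter; 100% = mean luminescence of untreated control wells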
HCT116 bCat-KO: beta-catenin-lacking colon tumor cell growth suppression; HCT116 beta-catenin knockout viability, CellTiter-Glo, 60 h; hits give low values; viability, % at 10 µM; actives 1.5% (n = 140,000); AID 818;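 active means viability at or under a set limit, the compound median less 4 SD, cut at about 6% in these data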;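 further: 0% = Hyamine 1622 control at 20 µM and 100% = untreated cell control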
PTEN del growth: growth suppressors of cells with PTEN tumor suppressor deletion; HCT116 PTEN-null viability, CellTiter-Glo, 60 h; hits give low values; actives 1.2% (n = 140,000); viability, % at 10 µM;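 active means viability at or below a set limit, 4 SD under the median of all tested compounds, cut at about 3.7% in these data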;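 further: PTEN knockout HCT116 line with beta catenin targeted HCT116 as companion control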
Numbers without * were called inactive; . = no result given. Many of the other results were omitted from the sample, so hits are more common in it than they were.

SMILES	Lung fibro prol	HUVEC inhibit	H69AR inhibit	HCT116 bCat-KO	PTEN del growth
COc1cccc(Oc2cn[nH]c2-c2ccc(O)cc2O)c1	87	84	73	94	93
CN(C(=O)COc1ccccc1C(=O)NCCOc1ccccc1)c1ccccc1	.	.	.	3.5*	3.5*
Cc1ccc(S(=O)(=O)N2CCCN(S(=O)(=O)c3ccc(C(F)(F)F)cc3)CC2)cc1	49*	60	48	10	18
CCCCCn1c(CN2CCN(c3cccc(Cl)c3)CC2)nc2c1c(=O)[nH]c(=O)n2C	84	64	39*	60	48
C/C(Cc1ccccc1)=N\NC(=O)CNC(=O)c1ccccc1Br	.	.	.	94	95
COc1ccc2cc3cc(C(=O)NCCN4CCN(c5ccccc5F)CC4)oc3nc2c1	94	53	75	34	26
CCc1ccc(C2CC(c3cccc(Cl)c3)n3nc(N)nc3N2)cc1 (stereo not drawn)	103	97	38*	69	63
CCCCOc1ccc(C(=O)N/N=C/c2ccc(OCCN3CCCCC3)c(OC)c2)cc1	.	.	.	43	40
CN(c1ccccc1)c1ccc(/C=C/[N+](=O)[O-])cc1	.	.	.	4.7*	3.5*
Cc1cc(NC(=O)CN2CCc3ccccc3C2)nc2c1c(=O)oc1ccccc12	86	84	28*	.	.
Cc1cc(C)nc(SCc2ccc(C(=O)NNC(=O)Nc3cccc(Cl)c3)cc2)n1	.	.	.	76	67
Cc1ccc(Sc2nc3c(c(=O)[nH]c(=O)n3C)n2CCc2ccccc2)cc1	82	68	14*	11	2.8*
Cc1c(Cl)cccc1-c1ccc(/C=N/n2cnnc2)o1	92	27*	90	90	87
O=C(Nc1ccc2c(c1)OCCO2)NC1(C(F)(F)F)Oc2ccccc2O1	93	75	40	74	66
CC(=C\C(=O)O)/C(=C/c1ccc(C)o1)C(=O)O	.	.	.	94	91
Cc1ccc(NC(=O)COc2ccc(/C=C3/SC(=Nc4ccccc4)N(Cc4cccnc4)C3=O)cc2)cc1	.	.	.	2.7*	2.2*
O=C(Nc1cccc(S(=O)(=O)Nc2ccccc2Cl)c1)c1ccc(N2CCCC2)c([N+](=O)[O-])c1	.	.	.	95	90
CC(C(=O)NCc1ccco1)n1nc(-c2ccccc2)c2cc(Cl)ccc21 (stereo not drawn)	82	67	35*	48	52
Cc1nc(N2CCN(c3ccccc3)CC2)[nH]c(=O)c1Cc1cccc2ccccc12	57	52	22*	38	37
CCN(CC)c1ccc(N=Cc2ccccc2[N+](=O)[O-])cc1	.	.	.	46	53
CCN(CC)c1ccc(C2NCC(c3ccc([N+](=O)[O-])cc3)O2)cc1 (stereo not drawn)	92	88	103	88	97
Cc1ccc(S(=O)(=O)N2CCN(C(=O)CN3CCOCC3)C2c2ccccc2)cc1 (stereo not drawn)	98	80	7.1*	81	77
O=c1[nH][nH]c(-c2ccccc2O)c1C(C[N+](=O)[O-])c1ccc(Cl)cc1Cl (stereo not drawn)	.	.	.	36	58
CCOC(=O)N1CCC(n2c(=S)[nH]c3cc(OCC)c(OCC)cc3c2=O)CC1	12*	28*	22*	86	84
Cc1cccc(CN2CCN(C(c3ccccc3)c3ccc(Cl)cc3)CC2)c1 (stereo not drawn)	96	80	89	87	78
SMILES	Lung fibro prol	HUVEC inhibit	H69AR inhibit	HCT116 bCat-KO	PTEN del growth
CCOC(=O)C1CCCN(C(=O)Cn2sc3nc(C)cc(C)c3c2=O)C1 (stereo not drawn)	83	93	1.1*	14	1.7*
CCOC(=O)N1CCC(NC(=O)c2cc3c(-c4cccc(OC)c4)nn(C)c3s2)CC1	93	75	10*	82	75
Cc1cc(N/N=C/c2ccccc2Cl)nc(NCc2ccccc2)n1	.	.	.	42	26
CN(C)Cc1ccccc1COc1ccccc1	.	.	.	94	88
CC(=O)N1N=C(c2ccco2)CC1c1cccs1 (stereo not drawn)	.	.	.	91	106
CCc1ccc(C(=O)COC(=O)CCc2nc3ccccc3c(=O)[nH]2)cc1	.	.	.	91	86
CCC(C)n1c(SCc2ccc([N+](=O)[O-])cc2)nc2ccsc2c1=O (stereo not drawn)	.	.	.	54	47
COc1cc2c(O)c3c(c(-c4ccc5c(c4)OCO5)c2cc1OC)C(=O)OC3	11*	2.6*	3.6*	2.5*	2.6*
COc1ccc(C(C(=O)NC2CCCCC2)N(C(=O)CCl)c2ccc(C)cc2)cc1 (stereo not drawn)	.	.	.	5.0*	2.2*
O=c1c(Cl)cc(Cl)nn1-c1ccccc1	.	.	.	4.1*	2.7*
N=c1n(CCN2CCCCC2)c2ccccc2n1CC(O)c1cccc(Br)c1 (stereo not drawn)	46*	65	22*	12	11
CN(c1ccccc1)S(=O)(=O)c1cc(C(=O)N2CCN(c3ccccn3)CC2)ccc1Cl	93	82	71	60	71
CCC(c1nnnn1C1CCCC1)N(Cc1cccs1)Cc1cc2cc(C)ccc2[nH]c1=O (stereo not drawn)	74	51	4.2*	4.0*	3.0*
Cc1cccc(NS(=O)(=O)c2cc(C(=O)N3CCCC3)ccc2Cl)c1	.	.	.	86	94
Cc1cccc(C)c1N1CCN(c2ccc3nnc(C(F)(F)F)n3n2)CC1	90	13*	25*	42	38
CCC(=O)NC(=S)NNC(=O)c1ccc(OC)cc1	.	.	.	38	29
COc1ccc2nc(NC(=O)C3CCCN(S(=O)(=O)c4c(C)noc4C)C3)sc2c1 (stereo not drawn)	101	86	35*	54	46
CCOC(=O)N1C2C=C(C)[C@@H]2[C@@H]2CC(=O)N21 (stereo partly drawn)	.	.	.	98	106
Cc1ccc(-n2c(=O)c3sccc3n(Cc3cc(=O)n4cc(Cl)ccc4n3)c2=O)cc1F	.	.	.	98	95
CC(C)CC(=O)/C(=C\c1ccc(Cl)cc1Cl)n1cncn1	.	.	.	1.6*	1.3*
Cc1ccc(C(=O)Nc2ncc(C)s2)o1	104	77	80	77	73
Cc1c(O)c2c(=O)n(-c3ccccc3)c(-c3ccccc3)cc2oc1=O	.	.	.	69	74
Cc1ccc2[nH]cc(C(=O)CCl)c2c1	.	.	.	2.8*	2.3*
O=C1NC(c2ccccn2)Nc2sc3c(c21)CCC3 (stereo not drawn)	84	72	43	3.8*	1.8*
COCCNC(=O)c1noc2c1CCc1cc(OC)ccc1-2	107	110	103	100	96
SMILES	Lung fibro prol	HUVEC inhibit	H69AR inhibit	HCT116 bCat-KO	PTEN del growth
COc1ccc(C2NC(C(=O)O)Cc3c2[nH]c2ccccc32)cc1OC (stereo not drawn)	92	89	83	93	92
CC1=CC(C)=Nc2ccccc2N1	97	92	44	93	95
CCCc1nnc(NC(=O)c2c(O)c3cccc4c3n(c2=O)CCC4)s1	97	108	6.0*	.	.
CCOc1ccc2[nH]c(=O)c(CN(CCc3ccccc3)C(=O)N3CCCC3)cc2c1	.	.	.	70	66
CCNc1nc(NC(C)(C)C)nc(N(C#N)CC)n1	94	97	33*	97	101
CC1CCN(S(=O)(=O)c2ccc3c(c2)C(=NO)c2cc(S(=O)(=O)N4CCC(C)CC4)ccc2-3)CC1	2.3*	2.8*	0.9*	0.8*	1.2*
CCc1ccc(OCC(O)CN2CCC(CN3C(=O)c4cccc5cccc(c45)C3=O)CC2)cc1 (stereo not drawn)	.	.	.	1.1*	1.2*
